Assay outcomes from PubChem BioAssay.
Wnt act: Wnt/beta-catenin pathway activators, primary screen, cell-based, plate reader, single point; 1.2% of 300,000 active; Wnt/beta-catenin reporter cell assay, activator; AID 743398, 2014; activation, % at 9.35 µM; in the data active = activation above about 30%, passing the limit was not always enough; inconclusive = no clear call, values can overlap the other calls
SR-BI HDL uptake: inhibitors of SR-BI mediated HDL lipid uptake, primary screen, ldlA[mSR-BI] cells, fluorescence, single point; 0.96% of 320,000 active; Scavenger receptor class B member 1 (Mus musculus), Q61009; ldlA[mSR-BI] CHO cells, DiI-HDL uptake fluorescence, 3 h; inhibition, % at 12.5 µM;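 active = mean replicate inhibition of at least 70% and a set share of replicates each scoring 70 or more; inconclusive = meets just one of the two criteria; inactive = fails both criteria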
Target sequence (Q61009 whole entry, looked up): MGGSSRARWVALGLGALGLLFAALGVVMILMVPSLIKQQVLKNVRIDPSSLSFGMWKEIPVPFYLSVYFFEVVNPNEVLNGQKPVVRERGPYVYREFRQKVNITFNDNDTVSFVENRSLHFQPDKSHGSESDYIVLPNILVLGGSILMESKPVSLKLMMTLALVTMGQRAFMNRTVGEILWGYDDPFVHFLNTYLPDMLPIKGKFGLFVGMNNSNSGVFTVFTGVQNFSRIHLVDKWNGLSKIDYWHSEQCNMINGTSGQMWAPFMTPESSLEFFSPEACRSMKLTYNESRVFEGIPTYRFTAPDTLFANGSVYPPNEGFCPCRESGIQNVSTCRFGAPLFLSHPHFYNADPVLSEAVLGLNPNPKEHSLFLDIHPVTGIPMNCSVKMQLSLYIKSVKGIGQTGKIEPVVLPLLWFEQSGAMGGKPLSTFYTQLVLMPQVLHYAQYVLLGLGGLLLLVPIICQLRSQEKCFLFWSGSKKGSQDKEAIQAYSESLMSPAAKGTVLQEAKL
SR-BI uptake up: activators of SR-BI mediated DiI-HDL uptake, primary screen, ldlA[mSR-BI] CHO cells, DiI fluorescence | 0.096% of 320,000 active | activation, % at 12.5 µM | 3 h; 100 = double the neutral-control signal;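 active = mean replicate activation of at least 60% and every replicate at or above 60%; inconclusive = mean or all-replicate condition met, but not both; inactive = mean below 60% and not all replicates reaching 60%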
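Test system: SR-BI-overexpressing, LDLR-lacking CHO cells. Measured by: DiI fluorescence, bottom read. Medium: Ham's F12 with 0.5% BSA, HEPES 25 mM, pH 7.4. Timing: 3 h uptake period with compound, 37 °C.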
MITF act: activators of MITF-driven TRPM1 promoter reporter, primary screen, cell-based, SK-MEL-5, luciferase, single point | SK-MEL-5 TRPM1-promoter luciferase, 24 h; % of positive control, neutral wells = 0 | activation, % at 12.5 µM | 0.75% of 300,000 active;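 active = mean activation of at least 80% with every replicate also reaching 80%; inconclusive = mean reaches 80% but some replicate falls short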
HSF-1 act: HSF-1 activators, primary screen, NIH3T3-HGL cells, MG132 stress, luminescence, single point; NIH3T3-HGL HSF-1 luciferase reporter, 8 h; 100% = twice DMSO control signal; activation, % at 9 µM; 1.7% of 300,000 active; AID 504408, 2011;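 active = mean replicate activation of at least 50% with a set share of replicates each reaching 50%; inconclusive = only one of those two conditions met; inactive = mean below 50% and too few replicates reaching it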
Each line names hits and unclear results; the compound was inactive in the other large screens. Most compounds without a hit are left out; they make up all but 3.6% or so of the library.

CC(C)CNC(=O)c1coc(=O)c(Br)c1	none (no result: Wnt act, MITF act)
Cc1ccc(S(=O)(=O)Nc2nc3ccccc3nc2NCc2ccco2)cc1	HSF-1 act 68 (no result: Wnt act)
CCN(CC)c1ccc(/C=C(/C#N)c2nc3ccccc3[nH]2)c(OC(C)C)c1	SR-BI HDL uptake 94 (no result: Wnt act)
O=C(Nc1ccccc1C(F)(F)F)c1cc(-c2ccccc2O)on1	HSF-1 act 65.5 (no result: Wnt act)
COc1ccc(C2C3=C(Nc4ncnn42)c2ccccc2CCC3)cc1 (configuration not stated)	none
CCc1nc2c(OCC3CCCCC3)cccn2c1N(C=O)Cc1ccc(OC)cc1	none (no result: SR-BI HDL uptake, SR-BI uptake up, MITF act, HSF-1 act)
O=C(CSc1n[nH]c(=O)n1C1CC1)c1ccc2c(c1)OCCO2	Wnt act 38, HSF-1 act inconclusive (no result: SR-BI HDL uptake, SR-BI uptake up, MITF act)
Cc1ccc(C(C[N+](=O)[O-])c2c(C)[nH]n(-c3ccccc3)c2=O)cc1 (configuration not stated)	none
CC1CC(C)(C)CC2(C1)NC(=O)N(CC(=O)Nc1ccc3c(c1)OCO3)C2=O (configuration not stated)	none (no result: SR-BI HDL uptake, SR-BI uptake up, MITF act, HSF-1 act)
CN(C)c1ccc(-c2ccnc3c2CC(C)(C(=O)Nc2ccc(Cl)c(C(F)(F)F)c2)O3)cc1 (configuration not stated)	none (no result: SR-BI HDL uptake, SR-BI uptake up, MITF act, HSF-1 act)
C/C(CC(=O)Nc1ccc2c(c1)OCO2)=N\NC(=O)c1ccccc1N	Wnt act inconclusive, HSF-1 act 59 (no result: MITF act)
COc1cc(C2=NOC(C(=O)N3CCCc4ccccc43)C2)cc(OC)c1OC (configuration not stated)	SR-BI HDL uptake 81.8 (no result: Wnt act)
CN(Cc1ccc(F)cc1)C(=O)CCc1nnc(-c2ccccc2)o1	none
CCOC(=O)CC(=O)CSCC(=O)Nc1ccc(C)cc1	HSF-1 act 86 (no result: Wnt act)
O=C(CCn1c(=O)oc2ccccc21)Nc1ccccc1	HSF-1 act 100.8 (no result: MITF act)
C/C(CC(=O)Nc1ccc2c(c1)OCO2)=N\NC(=O)c1ccc(N)cc1	none (no result: MITF act)
N#Cc1c(Nc2ccccc2)[n+]([O-])c2ccc(Cl)cc2[n+]1[O-]	none (no result: HSF-1 act)
COc1ccc(-c2nn(-c3ccccc3)cc2/C=N/N2C(=O)CSC2=S)cc1	HSF-1 act 75.9 (no result: Wnt act)
CCCCc1ccc(NC(=S)NCc2ccc(OC)cc2)cc1	HSF-1 act 51.4 (no result: Wnt act)
Cc1[nH]nc2c1C(c1ccc(F)cc1)N(Cc1ccccc1)C2=O (configuration not stated)	none (no result: SR-BI HDL uptake, SR-BI uptake up, MITF act, HSF-1 act)
CCCSc1nc(N)nc2c1ncn2C1OC(CO)C(O)C1O (configuration not stated)	none (no result: HSF-1 act)
COc1cc(/C=C/c2ccc3cccc(OC)c3n2)c(OC(C)=O)c([N+](=O)[O-])c1	none (no result: MITF act)
COC(=O)C1=C(C)N(C)C(=NCc2ccc3c(c2)OCO3)NC1c1ccc(C(F)(F)F)cc1 (configuration not stated)	none (no result: SR-BI HDL uptake, SR-BI uptake up, MITF act, HSF-1 act)
O=C(c1cc(COc2ccc(F)cc2F)on1)N1C[C@H]2CC[C@H]1C2	none
Cc1noc(C)c1S(=O)(=O)N1CCCc2nc(-c3ccc(F)cc3)ccc21	none (no result: SR-BI HDL uptake, SR-BI uptake up, MITF act, HSF-1 act)
COC(=O)Nc1ccc(S(=O)(=O)Nc2cccc3ccccc23)cc1	HSF-1 act 68 (no result: Wnt act)
Clc1ccc(-c2cc(CSc3cccc(Cl)c3)on2)cc1	none
CCN(CC)c1ccc(/C=N/NC(=O)Nc2ccccc2)cc1	Wnt act 43, HSF-1 act inconclusive
Cc1[nH]c2ccccc2c1CC(=O)Nc1ccc(Nc2cccnc2)c(-c2ccc(Cl)c(Cl)c2)c1	none (no result: SR-BI HDL uptake, SR-BI uptake up, MITF act, HSF-1 act)
C/C(=N/NC(=O)c1cccs1)c1c(C)[nH]n(-c2nc3ccccc3s2)c1=O	SR-BI HDL uptake 107
O=S1(=O)CCN(C2CC2)CC1	none (no result: SR-BI HDL uptake, SR-BI uptake up, MITF act, HSF-1 act)
O=C(NNC(=O)c1cccc2ccccc12)c1ccc(Cl)cc1	none (no result: HSF-1 act)
CCN(CC)c1ccc(C(=C2C=CC(=[N+](CC)CC)C=C2)c2ccc(S(=O)(=O)O)cc2S(=O)(=O)[O-])cc1	none (no result: HSF-1 act)
Nc1cc(SCc2ccc([N+](=O)[O-])cc2)ncn1	Wnt act 36.7 (no result: HSF-1 act)
Nc1ccc(-n2ccnc2)cc1	none (no result: Wnt act)
CCN(C(=O)C=Cc1ccco1)c1ccccc1	Wnt act 204.2 (no result: HSF-1 act)
COc1ccc2c(C)cc(=O)oc2c1	none (no result: HSF-1 act)
COc1ccc([C@@H]2CC(=O)c3c(O)cc(O)cc3O2)cc1O	Wnt act 39.6 (no result: HSF-1 act)
COc1ccc(N=NC2=C(O)CC(C)(C)CC2=O)cc1	HSF-1 act 58
Cc1cc(NC(=O)c2cc(-c3ccncc3)nc3c(C)cccc23)no1	SR-BI HDL uptake 71 (no result: Wnt act)
CC1(c2nnnn2-c2ccc3c(c2)OCCO3)CCC(=O)N1CCCn1ccnc1 (configuration not stated)	none (no result: SR-BI HDL uptake, SR-BI uptake up, MITF act, HSF-1 act)
CSCCC(NC(=O)c1ccc(Cl)cc1Cl)C(=O)N1CCN(C(=O)c2ccccc2)CC1 (configuration not stated)	SR-BI HDL uptake 78 (no result: HSF-1 act)
COc1cc(Nc2nc(-c3ccccc3)c3cc(C)ccc3n2)cc(OC)c1OC	SR-BI HDL uptake 72 (no result: Wnt act, MITF act)
CCOc1ccc2nc(SCc3ccccc3C#N)sc2c1	MITF act inconclusive, HSF-1 act 114.8 (no result: Wnt act)
COC(=O)[C@]12C[C@H](CC(=O)NCc3ccc(C)o3)C(=O)N(Cc3ccccc3)C1=C[C@H](C(C)C)O[C@@H]2C1CC1	none (no result: SR-BI HDL uptake, SR-BI uptake up, MITF act, HSF-1 act)
COc1cc(OC)c(OC)cc1/C=N/N(C)c1ccccc1	SR-BI HDL uptake 81 (no result: Wnt act)
CN(C)CCC(C(=O)c1ccccc1)c1cccnc1 (configuration not stated)	none (no result: HSF-1 act)
N#C/C(=C\c1ccc(N2CCCCC2)o1)C(=O)Nc1cccc(Br)c1	Wnt act 37.9, SR-BI HDL uptake 98.7
Cc1nn(-c2ccccc2)c(N2CCCC2)c1/C=N/NC(=O)c1cc(-c2ccccn2)nc2ccccc12	none
CSCCNC(=O)Nc1c(-c2c(Cl)cccc2Cl)noc1C	SR-BI uptake up 141.6 (no result: MITF act)
Cc1ccccc1C(=O)N1CCN(c2ccc(NC(=O)c3cccnc3Cl)cc2)CC1	SR-BI HDL uptake 76
C[C@@H]1CN([C@H](C)CO)S(=O)(=O)c2ccc(C#Cc3ccccc3F)cc2O[C@@H]1CN(C)C(=O)Cc1ccccc1	none (no result: SR-BI HDL uptake, SR-BI uptake up, MITF act, HSF-1 act)
Cc1ccc(C(c2nnnn2C2CCCC2)N2CCc3ccccc32)cc1 (configuration not stated)	HSF-1 act 59.5
Cc1cccc(C(C)C)c1NC(=O)c1ccc(COc2ccc3c(C)cc(=O)oc3c2)cc1	HSF-1 act 66
O=C(O)CCn1nnc2ccccc21	Wnt act 47
COc1cc(/C=C2\SC(=O)N(CCN)C2=O)ccc1OS(=O)(=O)c1cc(C)ccc1C	Wnt act 39
Cc1c(C(=O)N2CCCCC2)sc(NC(=O)C2CC2)c1C#N	SR-BI uptake up 240.6 (no result: HSF-1 act)
CCOC(=O)C1(Cc2ccccc2)CCCN(C(=O)C=C(C)C)C1 (configuration not stated)	MITF act 87.6
Cc1ccc(S(=O)(=O)Nc2ccccc2N=Cc2ccc([N+](=O)[O-])cc2[N+](=O)[O-])cc1	none (no result: HSF-1 act)
Cc1ccc(/C=C/C(=O)c2ccc([N+](=O)[O-])o2)cc1	none (no result: SR-BI HDL uptake, SR-BI uptake up, MITF act)
CCNC(=O)NC(=O)COC(=O)c1ccccc1SCC(=O)NC(=O)NCC	Wnt act 53
COc1ccc(C(=O)Nc2ccc(N3CCN(C(=O)c4ccccc4C)CC3)cc2)cc1	none
Cc1cccnc1NC(=S)NC(=O)/C=C/c1ccccc1	HSF-1 act 56
CCOc1ccc2nc(SCc3ccc(OC)cc3)sc2c1	none (no result: Wnt act)
Cc1[nH]n(-c2ccccc2)c(=O)c1C(C[N+](=O)[O-])c1ccc(Cl)cc1 (configuration not stated)	HSF-1 act 132.7
O=C(NNC(=O)c1cc2cc(Br)ccc2oc1=O)c1ccc(O)cc1	none
